Screening data (PubChem BioAssay)
An excerpt weighted towards active compounds, which were near 3.5% of everything screened.
RGS4 block: human RGS4 inhibition; actives 0.45% (n = 310,000); AID 463165; HEK293 M3R/RGS4 inducible, Fluo-4 calcium flux; hits give high values; triggered by carbachol at its EC20; P49798; B-score at 10 µM;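 active = B-score, a plate-corrected calcium signal, over three deviations above library mean, with baseline fluorescence within five deviations of library mean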;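 also: RGS4 expression induced by doxycycline in cells with stable M3 receptor; B-score is computed from the integrated fluorescence ratio over baseline after carbachol; higher B-score means a larger calcium signal and so more RGS4 inhibition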
Target sequence (P49798 whole entry, looked up): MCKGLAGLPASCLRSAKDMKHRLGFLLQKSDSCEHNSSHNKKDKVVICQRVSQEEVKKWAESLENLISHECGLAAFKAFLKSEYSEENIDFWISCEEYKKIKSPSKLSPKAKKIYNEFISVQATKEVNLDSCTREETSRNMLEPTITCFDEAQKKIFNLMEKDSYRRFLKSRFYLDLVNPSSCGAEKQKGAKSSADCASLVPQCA
MrgX1 antag: blocks BAM8-22 activation of human MrgX1 receptor. MRGX1-HEK293 calcium flux, Fluo-4, BAM8-22 antagonism; hits give low values. B-score at 10 µM. actives 1.3% (n = 310,000);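 active = calcium-response B-score plate-corrected more than 3 library SD below zero, starting fluorescence within 5 deviations, no agonist response on first addition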;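 also: peak minus trough fluorescence over baseline after final BAM8-22 challenge near maximal dose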
Target sequence (Q96LB2 whole entry, looked up): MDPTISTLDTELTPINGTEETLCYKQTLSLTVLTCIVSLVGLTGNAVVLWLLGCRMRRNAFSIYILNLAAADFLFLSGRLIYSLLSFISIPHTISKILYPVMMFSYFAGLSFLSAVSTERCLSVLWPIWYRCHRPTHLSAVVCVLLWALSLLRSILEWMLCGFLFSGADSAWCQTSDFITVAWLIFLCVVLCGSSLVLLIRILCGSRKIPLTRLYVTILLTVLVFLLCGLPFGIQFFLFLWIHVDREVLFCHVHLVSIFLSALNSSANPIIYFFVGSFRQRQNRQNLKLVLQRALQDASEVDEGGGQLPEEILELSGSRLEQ
MrgX1 agonist: agonists of human MrgX1 receptor; MrgX1-HEK293 cells, Fluo-4 calcium fluorescence, agonist mode; hits give high values; Q96LB2; actives 0.44% (n = 310,000); B-score at 10 µM;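 active = calcium response B-score plate-corrected fluorescence ratio at least 3 library SD, with starting fluorescence B-score inside 5 SD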
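Test system: HEK293 cells stably expressing human MrgX1 receptor; Input: fifteen thousand cells per well; Dosing: compound delivered in addition one of three; Schedule: overnight seeding, then 1 h dark dye loading; Technique: Fluo-4 NW calcium fluorescence; Measure: B-scored fluorescence response ratio; Controls: positive and negative controls per plate.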
RGS4 pot: potentiators or activators of RGS4; HEK293 M3R/inducible RGS4, carbachol calcium flux Fluo4; hits give low values; B-score at 10 µM; actives 0.92% (n = 310,000); AID 463111;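 active = B-score of the integrated calcium signal more than 4 SD below the library mean, with starting fluorescence not abnormally high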;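 also: negative B-score means reduced calcium response which marks RGS4 activation or potentiation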
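System: HEK293 FlpIn-TREx cells, stable M3R, doxycycline-inducible RGS4. Timing: overnight RGS4 induction, 30 min dye load 37 °C, 20 min compound RT. Also added: carbachol, ECmax concentration. Measured by: Fluo4 fluorescence kinetic imaging of calcium. Evaluation: integrated calcium ratio converted to B score.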
MrgX1 PAM: allosterically activates human MrgX1 receptor signaling | AID 588675 | B-score at 10 µM | Q96LB2 | actives 0.63% (n = 310,000) | MrgX1-HEK293, Fluo-4 calcium flux, FDSS; hits give high values;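 active = plate-corrected calcium response at least 3 library SD above typical, normal starting fluorescence, not activating the receptor alone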;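 also: compound read alongside a low EC10 to EC30 dose of BAM8-22 agonist; peak minus trough fluorescence over baseline measured at the second addition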
RGS4 inh valid: validation of RGS4 inhibitors. AID 492999. shares compounds with RGS4 block. HEK293 M3R/RGS4, carbachol calcium Fluo-4 fluorescence; carbachol added at its EC20; 0 = buffer wells, 100 = carbachol control. calcium response, % at 10 µM. actives 65% (n = 1,700);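 active = duplicate-averaged calcium response above the buffer-only control mean plus 5 SD of those controls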;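 also: integrated fluorescence ratio F max minus min over baseline F0; higher response in RGS4-induced cells means RGS4 inhibition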
M3R Ca ctr: non-induced cell nonspecific activity of RGS4 inhibitors | activity (percent), % at 10 µM | shares compounds with RGS4 block | actives 20% (n = 1,900) | AID 493000 | HEK293 M3R non-induced, carbachol calcium Fluo-4; submaximal (EC20) carbachol stimulus; buffer wells 0%, carbachol control wells 100%; call rule not given here;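 also: RGS4 induction absent so cells express M3R without RGS4; higher means more calcium signal and flags a non-specific hit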
RGS4 inh ctr2: second RGS4 inhibitor counter-screen in uninduced cells lacking carbachol; shares compounds with RGS4 block; HEK293 M3R/RGS4 non-induced, Fluo-4 calcium, no carbachol; normalised: buffer wells 0%, carbachol wells 100%; calcium response (agonist-mode artifact), % at 10 µM; actives 22% (n = 1,900); AID 493001;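 active = duplicate-averaged calcium rise in uninduced cells above buffer wells' mean plus 5 SD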
Of the large screens only hits and unclear results are named; the others gave an inactive call (follow-up assays come after a bar, where shown).

CCN1CCN(c2cc(SC(C)C)nc(-c3ccc(OC)cc3)n2)CC1	none (no result: MrgX1 antag, MrgX1 agonist, MrgX1 PAM)
O=C(NCc1ccccc1F)c1ccc(S(=O)(=O)Nc2cccc(C(F)(F)F)c2)cc1	none
CCn1c(C(=O)OC)cc2c1ccn2-c1ccc(F)cc1	none | M3R Ca ctr inactive | RGS4 inh ctr2 inactive
CSCCC(NS(=O)(=O)c1ccc(C)cc1)C(=O)NC1CCCCC1 (stereo not given)	none | RGS4 inh valid inactive | M3R Ca ctr inactive | RGS4 inh ctr2 inactive
N#C/C(=C\c1cccc(Br)c1)C(=O)N1CCCCC1	RGS4 block 6.5 | RGS4 inh valid 25% | M3R Ca ctr inactive | RGS4 inh ctr2 inactive
Cc1ccc(/C=N/N2CCN(Cc3ccc(C)cc3)CC2)cc1	none | RGS4 inh valid inactive | M3R Ca ctr inactive | RGS4 inh ctr2 inactive
COc1ccc(C2CC(=O)C=C(NNS(=O)(=O)c3ccc(C)cc3)C2)cc1 (stereo not given)	none
CCCOc1ccc(-c2c(C(=O)N/N=C/c3ccc(C)cc3)nnn2-c2nonc2N)cc1	none | M3R Ca ctr 39% | RGS4 inh ctr2 inactive
CN(C)CCCNC(=S)N(CCO)Cc1cc2cc3c(cc2[nH]c1=O)OCO3	none
CN1/C(=C\C=O)C(C)(C)c2ccccc21	none
CC(c1ccco1)N(C(=O)c1ccccc1NS(=O)(=O)c1ccc(Cl)c([N+](=O)[O-])c1)c1ccccn1 (stereo not given)	none
CC1=CC2=NC(=O)/C(=C\c3cc(C)n(-c4ccccc4F)c3C)C(=N)N2O1	none
OCc1ccc(-c2nn(Cc3ccccc3)c3ccccc23)o1	RGS4 block 5.1 | RGS4 inh valid 6.0% | M3R Ca ctr inactive | RGS4 inh ctr2 inactive
CCn1nc(C)c(Br)c1-c1nc(-c2cccc(C)c2)no1	none
C=CCOC(=O)C1=C[C@H](C2CC2)[C@@H](CCCO)[C@H](OCC)O1	none
O=C(COC(=O)C(O)c1ccccc1)NC12CC3CC(CC(C3)C1)C2 (stereo not given)	none
NNC(=O)COc1ccc(-c2n[nH]c(C(F)(F)F)c2-c2ccc(Br)cc2)c(O)c1	RGS4 block 8.1 | RGS4 inh valid 56% | M3R Ca ctr 62% | RGS4 inh ctr2 inactive
C/C(=N\NC(=O)c1cccc(O)c1)c1ccc(NC(=O)Cc2ccccc2)cc1	none
CSc1nc(N(CCO)CCO)c2sc3nc(-c4ccco4)c4c(c3c2n1)CCC4	none (no result: MrgX1 antag, MrgX1 agonist, MrgX1 PAM) | RGS4 inh valid inactive | M3R Ca ctr inactive | RGS4 inh ctr2 inactive
Oc1c(Br)cc(Br)cc1C=Nc1ccc2c(c1)OCO2	none | RGS4 inh valid inactive | M3R Ca ctr inactive | RGS4 inh ctr2 48.0%
O=C(Oc1ccc(Cl)c2cccnc12)c1cccc([N+](=O)[O-])c1	RGS4 block 4.7 | RGS4 inh valid 25% | M3R Ca ctr inactive | RGS4 inh ctr2 inactive
COc1ccc2[nH]cc(CCn3ccc(O)c(C/C=C/c4ccccc4)c3=O)c2c1	RGS4 block 7.3 | RGS4 inh valid 18% | M3R Ca ctr inactive | RGS4 inh ctr2 inactive
N#CCCn1cc(CNC2CCC(O)CC2)c2ccccc21 (stereo not given)	none
Cc1cccc(Nc2nc(N3CCCCC3)nc(N3CCCCC3)n2)c1	RGS4 block 9.7 | RGS4 inh valid 48% | M3R Ca ctr 55% | RGS4 inh ctr2 inactive
O=C(Nc1cccc(-c2cn3c(n2)SCC3)c1)c1ccc2ccccc2n1	none
O=C(O)c1ccccc1N/N=C/C1=C(N2CCOCC2)C(=C\c2ccccc2)/CC1	RGS4 block 8.2, MrgX1 agonist 39 | RGS4 inh valid 30% | M3R Ca ctr inactive | RGS4 inh ctr2 140%
CCc1nn(C(C)C(=O)NCc2cccc(OC)c2)c(=O)c2cc3occc3n12 (stereo not given)	none
CSc1cccc(N=C2C(=O)Nc3ccccc32)c1	RGS4 block 15.8, MrgX1 agonist 32.5 | RGS4 inh valid 24.5% | M3R Ca ctr inactive | RGS4 inh ctr2 7.5%
O=C(NCCN1C(=O)S/C(=C\c2ccc(Cl)c(Cl)c2)C1=O)C1COc2ccccc2O1 (stereo not given)	RGS4 block 4.9 | RGS4 inh valid 8.0% | M3R Ca ctr inactive | RGS4 inh ctr2 inactive
Cc1cc(-c2nnc(SCC(=O)Nc3cccc(F)c3)n2N)n[nH]1	none
COCCN(Cc1ccccc1)C(=O)c1cccc(S(=O)(=O)N(C)c2c(C)n(C)n(-c3ccccc3)c2=O)c1	none
COc1cc(OC)cc(C(=O)Nc2cccc(N3CCCC3)c2)c1	none
O=C(CN(C(=O)CNS(=O)(=O)c1ccc(F)cc1)c1ccc(F)cc1)NCc1ccco1	none | RGS4 inh valid inactive | M3R Ca ctr inactive | RGS4 inh ctr2 inactive
Cc1c(C=O)c2ccccc2n1CC(=O)NC(C)c1ccccc1 (stereo not given)	none
Cc1[nH]n(-c2c(Cl)cc(Cl)cc2Cl)c(=O)c1C=Nc1ccc(S(=O)(=O)N2CCOCC2)cc1	none | RGS4 inh valid inactive | M3R Ca ctr inactive | RGS4 inh ctr2 inactive
Cc1ccc(-c2nc(NCc3cccnc3)c3ccccc3n2)cc1	none | RGS4 inh valid inactive | M3R Ca ctr inactive | RGS4 inh ctr2 inactive
O=C1NC(c2ccccc2)=C(c2nc3ccccc3s2)C(c2ccccc2)N1 (stereo not given)	none | M3R Ca ctr 30% | RGS4 inh ctr2 26%
COCCn1c(C)c(C)c2c(NCCc3ccccc3)ncnc21	none
CCOC(=O)[C@@H]1[C@H]2COc3cc(OC)ccc3[C@@H]2N2C(=O)N(c3ccc(Cl)cc3)C(=O)[C@@]12C	none | RGS4 inh valid inactive | M3R Ca ctr inactive | RGS4 inh ctr2 inactive
c1cnc(Oc2ccc(-c3nnco3)cc2)cn1	none
CNc1nc(N)c([N+](=O)[O-])c(NC2CCCCC2)n1	RGS4 block 6 | RGS4 inh valid 32% | M3R Ca ctr 39% | RGS4 inh ctr2 inactive
